We go through seven compounds from ChEMBL document CHEMBL2390836, “Synthesis and antitumor activities of naturally occurring oleanolic acid triterpenoid saponins and their derivatives” (Eur J Med Chem, 2013).

A value given as a limit tells only on which side of the number the result lay.

What all share (type): functional, cell-based
For one experiment, the system named is HL-60. Kind of experiment: Cytotoxicity against human HL60 cells after 72 hrs by MTT assay. The conditions noted are these: HL-60, 72 h. Summed up:
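HL-60 human promyelocytic leukemia cells were plated in 96 wells and treated in triplicate with graded concentrations at 37 °C for 72 h. Viability was read by MTT reduction. IC50 was obtained by the Logit method from at least three independent experiments.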

The next experiment has as its system A-375. Kind of experiment: Cytotoxicity against human A375 cells after 72 hrs by sulforhodamine B assay. The following applies: A-375, 72 h. In outline:
(§1)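 Cells seeded in 96-well plates and exposed in triplicate to a concentration gradient at 37 °C for 72 h. Total protein staining with sulforhodamine B was the read-out. IC50 was calculated by the Logit method from at least three independent experiments.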

The next experiment has as its system A549. The experiment can be described thus: Cytotoxicity against human A549 cells after 72 hrs by sulforhodamine B assay. The conditions noted are these: A549, 72 h. In outline:
as §1
A general note: In SRB staining, fixed cells bind dye roughly in proportion to their protein.

The IC50 is the concentration at which inhibition is half-maximal. On to `C[C@@H]1O[C@@H](O[C@H]2[C@H](O[C@H]3CC[C@]4(C)[C@H]5CC=C6[C@@H]7CC(C)(C)CC[C@]7(C(=O)O)CC[C@@]6(C)[C@]5(C)CC[C@H]4C3(C)C)OC[C@H](O)[C@@H]2O)[C@H](O)[C@H](O[C@@H]2OC[C@@H](O)[C@H](O)[C@H]2O)[C@H]1O`, for which the values for the IC50 in the experiment with HL-60, with A-375 and in the experiment on A549 were 3.4 µM, 8.9 µM and 15.4 µM, respectively.

On to `C[C@@H]1O[C@@H](O[C@H]2[C@H](O[C@H]3CC[C@]4(C)[C@H]5CC=C6[C@@H]7CC(C)(C)CC[C@]7(C(=O)O)CC[C@@]6(C)[C@]5(C)CC[C@H]4C3(C)C)OC[C@H](O)[C@@H]2O)[C@H](O)[C@H](O[C@@H]2OC[C@@H](O[C@@H]3O[C@H](CO)[C@@H](O)[C@H](O)[C@H]3O)[C@H](O)[C@H]2O)[C@H]1O`, for which the IC50 was 4.2 µM in the experiment on HL-60, 22.1 µM with A-375 and above 20 µM in the experiment with A549.

As for `C[C@@H]1O[C@@H](O[C@H]2[C@H](O[C@H]3CC[C@]4(C)[C@H]5CC=C6[C@@H]7CC(C)(C)CC[C@]7(C(=O)O)CC[C@@]6(C)[C@]5(C)CC[C@H]4C3(C)C)OC[C@H](O)[C@@H]2O)[C@H](O)[C@H](O)[C@H]1O`, the values for the IC50 in the experiment with HL-60, with A-375 and in the experiment with A549 were 9.2 µM, 8.4 µM and 15.8 µM, respectively.

Turning to `CC[C@@]1(O)C(=O)OCc2c1cc1n(c2=O)Cc2cc3cc(O)ccc3nc2-1` [HYDROXYCAMPTOTHECIN], the IC50 in the experiment on HL-60 was 0.25 µM; with A-375, 0.15 µM; with A549, 0.56 µM.

As for `C[C@@H]1O[C@@H](O[C@H]2[C@H](O[C@H]3CC[C@]4(C)[C@H]5CC=C6[C@@H]7CC(C)(C)CC[C@]7(C(=O)O)CC[C@@]6(C)[C@]5(C)CC[C@H]4C3(C)C)OC[C@@H](O)[C@@H]2O)[C@H](O)[C@H](O[C@@H]2O[C@H](CO)[C@@H](O[C@@H]3O[C@H](CO)[C@@H](O)[C@H](O)[C@H]3O)[C@H](O)[C@H]2O)[C@H]1O`, the IC50 in the experiment with HL-60 turned out to be 2.5 µM; in the experiment with A-375, 6.1 µM; in the experiment with A549, 7.8 µM.

On to `C[C@@H]1O[C@@H](O[C@H]2[C@H](O[C@H]3CC[C@]4(C)[C@H]5CC=C6[C@@H]7CC(C)(C)CC[C@]7(C(=O)O)CC[C@@]6(C)[C@]5(C)CC[C@H]4C3(C)C)OC[C@H](O)[C@@H]2O)[C@H](O)[C@H](O[C@@H]2O[C@H](CO)[C@@H](O[C@@H]3O[C@H](CO)[C@@H](O)[C@H](O)[C@H]3O)[C@H](O)[C@H]2O)[C@H]1O`, for which the IC50 in the experiment on HL-60 stood at 3.5 µM; with A-375, 5.9 µM; in the experiment on A549, 7.9 µM.

Take `CC1(C)CC[C@]2(C(=O)O)CC[C@]3(C)C(=CC[C@@H]4[C@@]5(C)CC[C@H](O[C@@H]6O[C@H](CO)[C@@H](O)[C@H](O)[C@H]6O[C@@H]6O[C@H](CO)[C@@H](O)[C@H](O)[C@H]6O)C(C)(C)[C@@H]5CC[C@]43C)[C@@H]2C1` [ACUTOSIDE A]: the IC50 is 12.5 µM in the experiment with HL-60, 10.3 µM with A-375 and 15.3 µM in the experiment with A549.
